{"data": "Assay results pooled from the literature", "MPO": "Myeloperoxidase (MPO, Homo sapiens, UniProt P05164)", "SLC6A2": "Sodium-dependent noradrenaline transporter (SLC6A2, Homo sapiens, UniProt P23975)", "Oprk1": "Kappa-type opioid receptor (Oprk1, Mus musculus, UniProt P33534)"}
{"target": "MPO", "assay": "enzyme activity, inhibitor, fluorescence", "setting": "0.1852 µM", "inhibition": "82.5%", "Structure (SMILES)": "CC(C)OCCn1c(=S)[nH]c(=O)c2[nH]ccc21"}
{"target": "SLC6A2", "assay": "ligand displacement, radioligand", "setting": "10 µM", "inhibition": "37%", "Structure (SMILES)": "N#CC[C@@]12C[C@@H]1[C@@H](n1cnc3c(Nc4ccccc4)nc(C#Cc4ccc(Cl)s4)nc31)[C@H](O)[C@@H]2O"}
{"target": "Oprk1", "assay": "ligand displacement, radioligand", "setting": "10 µM", "inhibition": "74.3%", "Structure (SMILES)": "CC(C)[C@@H](CN1CCc2ccccc2C1)NC(=O)c1cccc(-c2cccnc2)c1"}
{"target": "SLC6A2", "assay": "ligand displacement, radioligand", "setting": "10 µM", "inhibition": "78%", "Structure (SMILES)": "CCOC(=O)[C@@]12C[C@@H]1[C@@H](n1cnc3c(NCc4cccc(Cl)c4)nc(C#Cc4ccc(Cl)s4)nc31)[C@H](O)[C@@H]2O"}
{"target": "Cysteinyl leukotriene receptor 1 (CYSLTR1, Homo sapiens, UniProt Q9Y271)", "assay": "calcium signal, antagonist", "test system": "HEK293", "setting": "33 µM", "inhibition": "~41%", "Structure (SMILES)": "COc1ccc(C(=O)NC2CCCc3c2[nH]c2c(Cl)cccc32)cc1OC (stereo not drawn)"}
{"target": "Neuronal acetylcholine receptor; alpha3/beta4 (Homo sapiens, UniProt P30926+P32297)", "assay": "cell-free assay", "setting": "10 µM", "inhibition": "-4%", "Structure (SMILES)": "Cc1cc(F)cc2c(CCC(=O)N[C@@H]3C(=O)NC[C@H]3O)c(-c3ccc(F)cc3)[nH]c12"}
{"target": "Oprk1", "assay": "ligand displacement, radioligand", "setting": "10 µM", "inhibition": "69.4%", "Structure (SMILES)": "CC(C)[C@H](CN1CCc2ccccc2C1)NC(=O)c1c(Cl)cncc1Cl"}
{"target": "MPO", "assay": "enzyme activity, inhibitor, fluorescence", "setting": "0.3704 µM", "inhibition": "98.6%", "Structure (SMILES)": "NC/C(=C\\F)COc1cccc(Cn2c(=S)[nH]c(=O)c3[nH]cnc32)c1"}
{"target": "Oprk1", "assay": "ligand displacement, radioligand", "setting": "10 µM", "inhibition": "64.5%", "Structure (SMILES)": "CC(C)[C@H](CN1CCc2ccccc2C1)NC(=O)c1ccc([N+](=O)[O-])s1"}
{"target": "SLC6A2", "assay": "ligand displacement, radioligand", "setting": "10 µM", "inhibition": "50%", "Structure (SMILES)": "CCOC(=O)C12CC1C(n1ccc3c(NCCCc4ccccc4)nc(C#Cc4ccc(Cl)s4)nc31)C(O)C2O (stereo not drawn)"}
{"target": "RPS6KC1 (Homo sapiens, UniProt Q96S38)", "assay": "cell-free assay, inhibitor", "setting": "0.1 µM, lysate", "inhibition": "5.19%", "Structure (SMILES)": "Cc1cc(O)c(-c2ccc([C@@H](C)CN(C)C)cc2)c2c1[nH]c(=O)c1sccc12"}
{"target": "Oprk1", "assay": "ligand displacement, radioligand", "setting": "10 µM", "inhibition": "22.7%", "Structure (SMILES)": "CC(C)[C@@H](CN1CCc2ccccc2C1)NC(=O)C=Cc1ccccc1"}
{"target": "SLC6A2", "assay": "ligand displacement, radioligand", "setting": "10 µM", "inhibition": "15%", "Structure (SMILES)": "CCOC(=O)[C@@]12C[C@@H]1[C@@H](n1cnc3c(NCCO)nc(C#Cc4ccc(Cl)s4)nc31)[C@H](O)[C@@H]2O"}
{"target": "MPO", "assay": "enzyme activity, inhibitor, fluorescence", "setting": "15 µM", "inhibition": "98.2%", "Structure (SMILES)": "COc1ccc(Cl)cc1-c1cc(=O)[nH]c(=S)n1CC(N)=O"}
{"target": "SLC6A2", "assay": "ligand displacement, radioligand", "setting": "10 µM", "inhibition": "20%", "Structure (SMILES)": "N#CC[C@@]12C[C@@H]1[C@@H](n1cnc3c(Nc4ccccc4)nc(I)nc31)[C@H](O)[C@@H]2O"}
{"target": "Oprk1", "assay": "ligand displacement, radioligand", "setting": "10 µM", "inhibition": "72.2%", "Structure (SMILES)": "CC(C)[C@H](CN1CCc2ccccc2C1)NC(=O)c1cccc(-c2ccccc2)c1"}
{"target": "SLC6A2", "assay": "ligand displacement, radioligand", "setting": "10 µM", "inhibition": "52%", "Structure (SMILES)": "OC[C@@]12C[C@@H]1[C@@H](n1cnc3c(NCCCCCCc4ccccc4)nc(I)nc31)[C@H](O)[C@@H]2O"}
{"target": "Oprk1", "assay": "ligand displacement, radioligand", "setting": "10 µM", "inhibition": "88.7%", "Structure (SMILES)": "CC(C)[C@H](CN1CCc2ccccc2C1)NC(=O)c1ccc(F)cc1"}
